Laboratory results reported in ChEMBL document CHEMBL1938282 (J Med Chem, 2011).

Columns and labels:
[1] = target: T1, Amine oxidase [flavin-containing] B (Bos taurus, UniProt P56560); test: Inhibition of bovine brain MAOB using kynuramine as a substrate after 30 mins by spectrofluorometric method
T1 sequence (P56560 whole entry): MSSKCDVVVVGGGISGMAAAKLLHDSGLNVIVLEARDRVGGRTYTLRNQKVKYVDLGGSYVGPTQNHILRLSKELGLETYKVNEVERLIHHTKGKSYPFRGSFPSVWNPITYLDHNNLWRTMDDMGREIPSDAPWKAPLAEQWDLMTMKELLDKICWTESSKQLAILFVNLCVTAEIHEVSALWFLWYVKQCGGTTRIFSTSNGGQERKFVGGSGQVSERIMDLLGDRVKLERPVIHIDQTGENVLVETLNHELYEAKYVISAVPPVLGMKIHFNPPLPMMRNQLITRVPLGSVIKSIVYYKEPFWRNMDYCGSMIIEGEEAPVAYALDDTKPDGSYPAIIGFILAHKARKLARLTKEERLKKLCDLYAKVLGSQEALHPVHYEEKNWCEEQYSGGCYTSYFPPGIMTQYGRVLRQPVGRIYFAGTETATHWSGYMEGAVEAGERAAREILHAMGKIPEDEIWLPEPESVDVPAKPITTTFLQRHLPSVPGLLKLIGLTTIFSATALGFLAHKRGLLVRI
Method in brief: (§1)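 Mitochondria isolated from beef brain were pretreated for 30 min at 38 °C with 1 μM L-deprenyl to isolate MAO-A, or with 1 μM clorgyline to isolate MAO-B. Compounds in DMSO were preincubated for 30 min at 38 °C in potassium phosphate buffer at pH 7.4. Kynuramine was then added at four concentrations (5 μM–0.1 mM final) for 30 min.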

[2] = target: T2, Amine oxidase [flavin-containing] A (Bos taurus, UniProt P21398); test: Inhibition of bovine brain MAOA using kynuramine as a substrate after 30 mins by spectrofluorometric method; method in brief: as §1
T2 sequence (P21398 whole entry): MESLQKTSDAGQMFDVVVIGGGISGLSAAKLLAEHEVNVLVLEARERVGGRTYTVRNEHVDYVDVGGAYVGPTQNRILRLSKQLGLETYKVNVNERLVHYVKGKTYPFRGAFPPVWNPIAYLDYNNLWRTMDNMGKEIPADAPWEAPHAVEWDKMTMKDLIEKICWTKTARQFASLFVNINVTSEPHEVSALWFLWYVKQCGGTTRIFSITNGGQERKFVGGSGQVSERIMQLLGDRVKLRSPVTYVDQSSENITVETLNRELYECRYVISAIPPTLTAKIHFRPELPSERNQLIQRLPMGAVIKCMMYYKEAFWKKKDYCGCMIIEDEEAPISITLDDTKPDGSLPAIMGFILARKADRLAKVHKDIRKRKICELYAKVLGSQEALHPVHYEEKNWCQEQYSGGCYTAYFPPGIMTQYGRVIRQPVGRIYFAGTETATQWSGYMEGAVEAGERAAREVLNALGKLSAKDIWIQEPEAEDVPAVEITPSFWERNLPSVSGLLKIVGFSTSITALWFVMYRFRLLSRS

Bos taurus = species: Bos taurus; test: Selectivity index, ratio of Ki for bovine MAOB to Ki for bovine MAOA
Method in brief: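 Selectivity was calculated as Ki(MAO-B)/Ki(MAO-A). Each Ki came from a Dixon plot of kynuramine deamination by beef brain mitochondria, with 1 μM clorgyline present for MAO-B or 1 μM L-deprenyl for MAO-A, read fluorimetrically.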

SMILES	Ki [1]	Ki [2]	Ratio Ki (Bos taurus)
C=CCn1ccc(N2C[C@H](COC)OC2=O)c1	200000 nM	1 nM	200000
C=CCn1ccc(N2C[C@H](CN=[N+]=[N-])OC2=O)c1	100000 nM	4 nM	25000
COC[C@H]1CN(c2ccn(C)c2)C(=O)O1	170000 nM	300 nM	567
C=CCn1ccc(N2C[C@H](CO)OC2=O)c1	625000 nM	350 nM	1790
Cn1ccc(N2C[C@H](CN)OC2=O)c1	180000 nM	10 nM	18000
Cn1ccc(N2C[C@H](CO)OC2=O)c1	> 10000 nM	1000 nM	> 10
Cn1ccc(N2C[C@H](CN=[N+]=[N-])OC2=O)c1	360000 nM	200 nM	1800
CCn1ccc(N2C[C@H](CN=[N+]=[N-])OC2=O)c1	20000 nM	0.8 nM	25000
CCn1ccc(N2C[C@H](CN)OC2=O)c1	25000 nM	130 nM	192
CNC[C@H]1CN(c2ccn(C)c2)C(=O)O1	> 100000 nM	7 nM	> 14300

The remaining compounds from weak to strong by Ki [1], led by results:

Ki [1]	Ki [2]	Ratio Ki (Bos taurus)	SMILES
18000 nM	80 nM	225	CCn1ccc(N2C[C@H](CNC)OC2=O)c1
8000 nM	700 nM	11	C=CCn1ccc(N2C[C@H](CN)OC2=O)c1
2000 nM	100 nM	20	C=CCn1ccc(N2C[C@H](CNC)OC2=O)c1
1300 nM	0.6 nM	2170	CCn1ccc(N2C[C@H](COC)OC2=O)c1
300 nM	3 nM	100	CCn1ccc(N2C[C@H](CO)OC2=O)c1
220 nM	2.5 nM	88	COC[C@H]1CN(c2ccc(OCC[C@@H](O)C(F)(F)F)cc2)C(=O)O1 [BEFLOXATONE]
